Results collected from several papers.
Protocols differ between the studies behind these lines.
Target: Carbonic anhydrase 1 (CA1, Homo sapiens, UniProt P00915)
Effect on: enzyme activity
Action: inhibitor

SMILES	method	Ki
CC(C(=O)Nc1nnc(S(N)(=O)=O)s1)C1CCCCC1 (centres unmarked)	stopped-flow	0.0475 µM
OC(Cn1cncn1)(Cn1cncn1)c1ccc(F)cc1F	–	7.56 µM
Cc1cc(=O)oc2cc(OCCCCSC#N)ccc12	stopped-flow	> 100 µM
CC1(C(=O)Nc2nnc(S(N)(=O)=O)s2)CCC1	stopped-flow	0.334 µM
CC1CCCCC1OC(=O)c1ccc(=O)oc1 (centres unmarked)	stopped-flow	> 100 µM
NS(=O)(=O)c1cnc(NC(=O)CCc2ccccc2)s1	stopped-flow	2.43 µM
O=C(Oc1ccccc1)c1ccc(=O)oc1	stopped-flow	> 100 µM
Cn1cnc([N+](=O)[O-])c1Sc1ncnc2nc[nH]c12	–	12.4 µM
NS(=O)(=O)c1nnc(NC(=O)CCC2CCCCO2)s1 (centres unmarked)	stopped-flow	0.75 µM
O=C(O)c1cccc(=O)o1	stopped-flow	> 100 µM
CC1CCCC(C(=O)Nc2nnc(S(N)(=O)=O)s2)C1 (centres unmarked)	stopped-flow	0.0827 µM
CN(C/C=C/C#CC(C)(C)C)Cc1cccc2ccccc12	–	20.6 µM
O=C(OCc1cn(-c2ccc(Cl)cc2)nn1)c1ccc(=O)oc1	stopped-flow	> 100 µM
OCCOCCN1CCN(C(c2ccccc2)c2ccc(Cl)cc2)CC1 (centres unmarked)	–	10.3 µM
N#CSCc1cc(=O)oc2cc(O)ccc12	stopped-flow	> 100 µM
CN1CCC(=C2c3ccccc3CC(=O)c3sccc32)CC1	–	6.98 µM
C[n+]1cc(C(=O)[O-])ccc1O	stopped-flow	> 100 µM
Cc1cncc(CN2CCC(=C3c4ccc(Cl)cc4CCc4cccnc43)CC2)c1	absorbance	9.95 µM
CCOC(=O)c1ccc(=O)oc1	stopped-flow	> 100 µM
CC1(C)CCN(CC(=O)Nc2nnc(S(N)(=O)=O)s2)CC1	stopped-flow	0.0541 µM
